Laboratory results as given in ChEMBL document CHEMBL4346727, “Synthesis and pharmacological evaluation of novel N-Mannich bases derived from 5,5-diphenyl and 5,5-di(propan-2-yl)imidazolidine-2,4-dione core” (Bioorg Med Chem Lett, 2019).
Calls of active or inactive are those of the source. Unless noted, no cut-off for these calls is given here.

Key:
[1] = Neurotoxicity in CD1 mouse at 300 mg/kg, ip and measured after 0.5 hrs by rotarod test; format: toxicity, organism-based; settings: in vivo
Procedure, shortened: (§1)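 Mice dosed intraperitoneally at 30, 100 and 300 mg/kg, then tested on the rotarod at 0.5 h and 4 h. The value recorded is the minimum dose at which neurotoxicity appeared. A dash means no neurotoxicity at the top dose of 300 mg/kg.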

Mus musculus [2] = test: Anticonvulsant activity in CD1 mouse assessed as protection against subcutaneous pentylenetetrazole-induced seizures at 300 mg/kg, ip and measured after 0.5 hrs; format: functional, organism-based
Procedure, shortened: (§2)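 Mice were screened after intraperitoneal doses of 30, 100 and 300 mg/kg in the maximal electroshock and subcutaneous pentylenetetrazole tests, examined at 0.5 and 4 h. The value recorded is the minimum dose showing activity. No activity up to 300 mg/kg is scored as absent.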

[3] = Neurotoxicity in Sprague-Dawley rat at 30 mg/kg, po measured after 15 mins by rotarod test; format: toxicity, organism-based; settings: in vivo, 0.25 h
Procedure, shortened: (§3)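 Rats given one oral dose of 30 mg/kg and tested on the rotarod at 0.25, 0.5, 1, 2, 4 and 6 h.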

[4] = Neurotoxicity in Sprague-Dawley rat at 30 mg/kg, po measured after 2 hr by rotarod test; format: toxicity, organism-based; settings: in vivo; procedure, shortened: as §3
Mus musculus [5] = test: Anticonvulsant activity in ip dosed CD1 mouse assessed as protection against 50 mA current-induced seizure and measured after 0.5 hrs by maximal electroshock seizure test; format: functional; settings: read-out: MED; procedure, shortened: as §2
[6] = Neurotoxicity in Sprague-Dawley rat at 30 mg/kg, po measured after 4 hr by rotarod test; format: toxicity, organism-based; settings: in vivo; procedure, shortened: as §3
[7] = Neurotoxicity in CD1 mouse at 300 mg/kg, ip and measured after 4 hrs hrs by rotarod test; format: toxicity, organism-based; settings: in vivo; procedure, shortened: as §1
Mus musculus [8] = test: Anticonvulsant activity in CD1 mouse assessed as protection against subcutaneous pentylenetetrazole-induced seizures at 300 mg/kg, ip and measured after 4 hrs; format: functional, organism-based; procedure, shortened: as §2
[9] = Neurotoxicity in Sprague-Dawley rat at 30 mg/kg, po measured after 30 mins by rotarod test; format: toxicity, organism-based; settings: in vivo, 0.5 h; procedure, shortened: as §3
Mus musculus [10] = test: Anticonvulsant activity in ip dosed CD1 mouse assessed as protection against 50 mA current-induced seizure and measured after 4 hrs by maximal electroshock seizure test; format: functional; settings: read-out: MED; procedure, shortened: as §2
[11] = Neurotoxicity in Sprague-Dawley rat at 30 mg/kg, po measured after 1 hr by rotarod test; format: toxicity, organism-based; settings: in vivo; procedure, shortened: as §3
[12] = Neurotoxicity in CD1 mouse at 100 mg/kg, ip measured after 2 hrs by rotarod test; settings: in vivo
[13] = Neurotoxicity in CD1 mouse at 100 mg/kg, ip measured after 1 hr by rotarod test; settings: in vivo
[14] = Neurotoxicity in CD1 mouse at 100 mg/kg, ip measured after 15 mins by rotarod test; settings: in vivo, 0.25 h
[15] = Neurotoxicity in CD1 mouse at 100 mg/kg, ip measured after 30 mins by rotarod test; settings: in vivo, 0.5 h
Mus musculus [16] = test: Anticonvulsant activity in CD1 mouse assessed as protection against 32 mA current-induced seizure at 100 mg/kg, ip measured after 15 mins by 6 Hz psychomotor seizure test
Mus musculus [17] = test: Anticonvulsant activity in CD1 mouse assessed as protection against 50 mA current-induced seizure at 300 mg/kg, ip and measured after 0.5 hrs by maximal electroshock seizure test; format: functional, organism-based; procedure, shortened: as §2
[18] = Neurotoxicity in CD1 mouse at 100 mg/kg, ip measured after 4 hrs by rotarod test; settings: in vivo
Rattus norvegicus [19] = test: Anticonvulsant activity in Sprague-Dawley rat assessed as protection against 150 mA current-induced seizure at 30 mg/kg, po measured after 15 mins by maximal electroshock seizure test; format: functional, organism-based
Procedure, shortened: (§4)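 Rats received 30 mg/kg orally and were given maximal electroshock at 0.25, 0.5, 1, 2, 4 and 6 h. Read-out is the number of rats protected out of four.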

[20] = Neurotoxicity in ip dosed CD1 mouse and measured after 4 hrs by rotarod test; format: toxicity, organism-based; settings: in vivo; procedure, shortened: as §1
[21] = Neurotoxicity in ip dosed CD1 mouse and measured after 0.5 hrs by rotarod test; format: toxicity, organism-based; settings: in vivo; procedure, shortened: as §1
Rattus norvegicus [22] = test: Anticonvulsant activity in Sprague-Dawley rat assessed as protection against 150 mA current-induced seizure at 30 mg/kg, po measured after 1 hr by maximal electroshock seizure test; format: functional, organism-based; procedure, shortened: as §4
Rattus norvegicus [23] = test: Anticonvulsant activity in Sprague-Dawley rat assessed as protection against 150 mA current-induced seizure at 30 mg/kg, po measured after 2 hrs by maximal electroshock seizure test; format: functional, organism-based; procedure, shortened: as §4
Mus musculus [24] = test: Anticonvulsant activity in ip dosed CD1 mouse assessed as protection against subcutaneous pentylenetetrazole-induced seizures and measured after 4 hrs; format: functional; settings: CD1, 4 h, read-out: MED; procedure, shortened: as §2
Rattus norvegicus [25] = test: Anticonvulsant activity in Sprague-Dawley rat assessed as protection against 150 mA current-induced seizure at 30 mg/kg, po measured after 30 mins by maximal electroshock seizure test; format: functional, organism-based; procedure, shortened: as §4
Mus musculus [26] = test: Anticonvulsant activity in CD1 mouse assessed as protection against 50 mA current-induced seizure at 300 mg/kg, ip and measured after 4 hrs by maximal electroshock seizure test; format: functional, organism-based; procedure, shortened: as §2
Rattus norvegicus [27] = test: Anticonvulsant activity in Sprague-Dawley rat assessed as protection against 150 mA current-induced seizure at 30 mg/kg, po measured after 4 hrs by maximal electroshock seizure test; format: functional, organism-based; procedure, shortened: as §4
Mus musculus [28] = test: Anticonvulsant activity in CD1 mouse assessed as protection against 32 mA current-induced seizure at 100 mg/kg, ip measured after 30 mins by 6 Hz psychomotor seizure test
Mus musculus [29] = test: Anticonvulsant activity in CD1 mouse assessed as protection against 32 mA current-induced seizure at 100 mg/kg, ip measured after 2 hrs by 6 Hz psychomotor seizure test

Structure (SMILES): O=C1NC(c2ccccc2)(c2ccccc2)C(=O)N1CN1CCN(c2ccccc2)CC1
- Activity [1]: Non-Toxic
- MED (Mus musculus [2]): inactive
- Activity [3]: Non-Toxic
- Activity [4]: Non-Toxic
- minimal effective dose (Mus musculus [5]): 300 mg/kg
- Activity [6]: Non-Toxic
- Activity [7]: Non-Toxic
- Activity (Mus musculus [8]): inactive
- Activity [9]: Non-Toxic
- minimal effective dose (Mus musculus [10]): 100 mg/kg
- Activity [11]: Non-Toxic

Structure (SMILES): CC(C)C1(C(C)C)NC(=O)N(CN2CCN(c3cccc(C(F)(F)F)c3)CC2)C1=O
- Activity [1]: Non-Toxic
- Activity [12]: Non-Toxic
- MED (Mus musculus [2]): inactive
- Activity [3]: Non-Toxic
- Activity [13]: Non-Toxic
- Activity [14]: Non-Toxic
- Activity [4]: Non-Toxic
- Activity [15]: Non-Toxic
- Activity (Mus musculus [16]): inactive
- Activity (Mus musculus [17]): inactive
- Activity [6]: Non-Toxic
- Activity [18]: Non-Toxic
- Activity [7]: Non-Toxic
- Activity (Mus musculus [8]): inactive
- Activity [9]: Non-Toxic
- minimal effective dose (Mus musculus [10]): 100 mg/kg
- Activity (Rattus norvegicus [19]): inactive
- Activity [11]: Non-Toxic

Structure (SMILES): CC(C)C1(C(C)C)NC(=O)N(CN2CCN(c3ccc(F)cc3)CC2)C1=O
- MED (Mus musculus [2]): inactive
- MTC [20]: 300 mg/kg
- Activity (Mus musculus [17]): inactive
- minimal neurotoxic dose [21]: 300 mg/kg
- Activity (Mus musculus [8]): inactive
- minimal effective dose (Mus musculus [10]): 100 mg/kg

Structure (SMILES): O=C1NC(c2ccccc2)(c2ccccc2)C(=O)N1CN1CCN(c2ccc(F)cc2)CC1
- Activity [1]: Non-Toxic
- MED (Mus musculus [2]): inactive
- Activity [3]: Non-Toxic
- Activity (Rattus norvegicus [22]): inactive
- Activity [4]: Non-Toxic
- Activity (Mus musculus [17]): inactive
- Activity [6]: Non-Toxic
- Activity (Rattus norvegicus [23]): inactive
- Activity [7]: Non-Toxic
- Activity (Mus musculus [8]): inactive
- Activity [9]: Non-Toxic
- minimal effective dose (Mus musculus [10]): 100 mg/kg
- Activity (Rattus norvegicus [19]): inactive
- Activity [11]: Non-Toxic

Structure (SMILES): O=C1NC(c2ccccc2)(c2ccccc2)C(=O)N1CN1CCN(Cc2ccccc2)CC1
- Activity [1]: Non-Toxic
- MED (Mus musculus [2]): inactive
- Activity [3]: Non-Toxic
- Activity (Rattus norvegicus [22]): inactive
- Activity [4]: Non-Toxic
- minimal effective dose (Mus musculus [5]): 300 mg/kg
- Activity [6]: Non-Toxic
- Activity (Rattus norvegicus [23]): inactive
- Activity [7]: Non-Toxic
- Activity (Mus musculus [8]): inactive
- Activity [9]: Non-Toxic
- minimal effective dose (Mus musculus [10]): 100 mg/kg
- Activity [11]: Non-Toxic

Structure (SMILES): CC(C)C1(C(C)C)NC(=O)N(CN2CCN(c3ccccc3F)CC2)C1=O
- MED (Mus musculus [2]): inactive
- MTC [20]: 300 mg/kg
- minimal effective dose (Mus musculus [24]): 100 mg/kg
- minimal effective dose (Mus musculus [5]): 100 mg/kg
- minimal neurotoxic dose [21]: 300 mg/kg
- minimal effective dose (Mus musculus [10]): 100 mg/kg

Structure (SMILES): CC(C)C1(C(C)C)NC(=O)N(CN2CCN(c3cccc(Cl)c3)CC2)C1=O
- Activity [1]: Non-Toxic
- MED (Mus musculus [2]): inactive
- Activity [3]: Non-Toxic
- Activity (Rattus norvegicus [22]): inactive
- Activity [4]: Non-Toxic
- minimal effective dose (Mus musculus [5]): 100 mg/kg
- Activity [6]: Non-Toxic
- Activity [7]: Non-Toxic
- Activity (Mus musculus [8]): inactive
- Activity (Rattus norvegicus [25]): inactive
- Activity [9]: Non-Toxic
- minimal effective dose (Mus musculus [10]): 100 mg/kg
- Activity (Rattus norvegicus [19]): inactive
- Activity [11]: Non-Toxic

Structure (SMILES): CC(C)C1(C(C)C)NC(=O)N(CN2CCN(Cc3ccccc3)CC2)C1=O
- MED (Mus musculus [2]): inactive
- Activity (Mus musculus [26]): inactive
- Activity (Mus musculus [17]): inactive
- minimal neurotoxic dose [21]: 300 mg/kg
- Activity [7]: Non-Toxic
- Activity (Mus musculus [8]): inactive

Structure (SMILES): CC(C)C1(C(C)C)NC(=O)N(CN2CCN(C)CC2)C1=O
- MED (Mus musculus [2]): inactive
- Activity (Mus musculus [26]): inactive
- minimal effective dose (Mus musculus [5]): 300 mg/kg
- minimal neurotoxic dose [21]: 300 mg/kg
- Activity [7]: Non-Toxic
- Activity (Mus musculus [8]): inactive

Structure (SMILES): O=C1NC(c2ccccc2)(c2ccccc2)C(=O)N1CN1CCN(c2cccc(C(F)(F)F)c2)CC1
- Activity [1]: Non-Toxic
- Activity [12]: Non-Toxic
- MED (Mus musculus [2]): inactive
- Activity [3]: Non-Toxic
- Activity [13]: Non-Toxic
- Activity (Rattus norvegicus [22]): Active
- Activity [14]: Non-Toxic
- Activity [4]: Non-Toxic
- Activity [15]: Non-Toxic
- Activity (Mus musculus [16]): inactive
- minimal effective dose (Mus musculus [5]): 300 mg/kg
- Activity [6]: Non-Toxic
- Activity (Rattus norvegicus [27]): Active
- Activity (Mus musculus [28]): inactive
- Activity [18]: Non-Toxic
- Activity (Rattus norvegicus [23]): Active
- Activity (Mus musculus [29]): Active
- Activity [7]: Non-Toxic
- Activity (Mus musculus [8]): inactive
- Activity [9]: Non-Toxic
- minimal effective dose (Mus musculus [10]): 100 mg/kg
- Activity (Rattus norvegicus [19]): inactive
- Activity [11]: Non-Toxic

Structure (SMILES): O=C1NC(c2ccccc2)(c2ccccc2)C(=O)N1CN1CCN(c2cccc(Cl)c2)CC1
- Activity [1]: Non-Toxic
- MED (Mus musculus [2]): inactive
- Activity [3]: Non-Toxic
- Activity [4]: Non-Toxic
- Activity (Mus musculus [17]): inactive
- Activity [6]: Non-Toxic
- Activity [7]: Non-Toxic
- Activity (Mus musculus [8]): inactive
- Activity (Rattus norvegicus [25]): inactive
- Activity [9]: Non-Toxic
- minimal effective dose (Mus musculus [10]): 100 mg/kg
- Activity [11]: Non-Toxic

Structure (SMILES): O=C1NC(c2ccccc2)(c2ccccc2)C(=O)N1CN1CCN(c2ccccc2F)CC1
- Activity [1]: Non-Toxic
- Activity [12]: Non-Toxic
- MED (Mus musculus [2]): inactive
- Activity [3]: Non-Toxic
- Activity [13]: Non-Toxic
- Activity [14]: Non-Toxic
- Activity [4]: Non-Toxic
- Activity [15]: Non-Toxic
- Activity (Mus musculus [17]): inactive
- Activity [6]: Non-Toxic
- Activity [18]: Non-Toxic
- Activity (Mus musculus [29]): Active
- Activity [7]: Non-Toxic
- Activity (Mus musculus [8]): inactive
- Activity [9]: Non-Toxic
- minimal effective dose (Mus musculus [10]): 30 mg/kg
- Activity (Rattus norvegicus [19]): inactive
- Activity [11]: Non-Toxic
